# The source made the active and inactive calls. The rule behind the calls is not given here.
# Legend:
# C6 [1] = test: Cytotoxicity against rat C6 cells assessed as reduction in cell viability after 48 hrs by MTT assay; type: functional, cell-based; details: for IC50: C6, 48 h
# Procedure, shortened: (§1)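 C6 rat glioma cells in DMEM/10% FBS at 37 °C, 5% CO2. Seeded at 1 × 10^4 cells/well and exposed 48 h to 5–50 μM in DMSO, with a 1% DMSO vehicle control. MTT added at 0.5 mg/mL final for 60 min at 37 °C. Formazan dissolved in DMSO and read at 492 nm. Viability expressed as % of control. IC50 by linear regression of % inhibition against log concentration.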
# C6 [2] = test: Antiproliferative activity against rat C6 cells at 5 to 50 uM after 48 hrs by Neubauer chamber method; type: functional, cell-based
# Procedure, shortened: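 C6 rat glioma cells (ATCC) grown in DMEM/10% FBS with penicillin/streptomycin and Fungizone at 37 °C, 5% CO2. Plated at 5 × 10^3 cells/well and treated 48 h with 5, 10, 25 or 50 μM, dissolved in DMSO. Vehicle control was 1% DMSO. Cells then trypsinized and aliquots counted in a Neubauer chamber. ANOVA with Tukey post-test versus control.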
# C6 [3] = test: Cytotoxicity against rat C6 cells assessed as reduction in cell viability at 5 uM after 48 hrs by MTT assay relative to control; type: functional; procedure, shortened: as §1
# C6 [4] = test: Potency index, ratio of monastrol-palmitic acid IC50 to compound IC50 for cytotoxicity against rat C6 cells; type: functional
# C6 [5] = test: Cytotoxicity against rat C6 cells assessed as reduction in cell viability at 10 uM after 48 hrs by MTT assay; type: functional, cell-based; procedure, shortened: as §1
SMILES,Activity (C6 [1]),IC50 (C6 [1]) [µM],Activity (C6 [2]),Activity (C6 [3]),Ratio IC50 (C6 [4]),Activity (C6 [5])
CCCCCCCCCCCCCCCC1=C(C(=O)OC)C(c2cccc(O)c2)NC(=S)N1 (stereo not drawn),Dose-dependent effect,5.11,Active,50%,2.5,–
CCOC(=O)C1=C(C)NC(=S)NC1c1cccc(O)c1 (stereo not drawn) [MONASTROL],–,87.8,Active,–,–,–
CCCCCCCCCCCCCCCC1=C(C(=O)OC)C(c2cccc(O)c2)NC(=O)N1 (stereo not drawn),–,79.4,Active,Active,–,–
CCCCCCCCCCCCCCCCCC1=C(C(=O)OC)C(c2cccc(O)c2)NC(=O)N1 (stereo not drawn),–,21.8,Active,Active,–,–
CCCCCCCCCCCCCCCCCC1=C(C(=O)OC)C(c2cccc(O)c2)NC(=S)N1 (stereo not drawn),Dose-dependent effect,6.85,Active,50%,2.5,–
CCCCCCCC/C=C\CCCCCCCC1=C(C(=O)OC)C(c2cccc(O)c2)NC(=S)N1 (stereo not drawn),–,38.4,Active,–,–,–
CCCCCCCC/C=C\CCCCCCCC1=C(C(=O)OC)C(c2cccc(O)c2)NC(=O)N1 (stereo not drawn),–,166,Active,–,–,Active
